Our source for the inhibition and IC50 values is ChEMBL document CHEMBL1944518, “AlCl3 induced (hetero)arylation of 2,3-dichloroquinoxaline: a one-pot synthesis of mono/disubstituted quinoxalines as potential antitubercular agents” (Bioorg Med Chem, 2012).

For assay [1], the target named is T1, Secreted chorismate mutase (Mycobacterium tuberculosis) (UniProt P9WIB9).
T1 sequence (whole entry): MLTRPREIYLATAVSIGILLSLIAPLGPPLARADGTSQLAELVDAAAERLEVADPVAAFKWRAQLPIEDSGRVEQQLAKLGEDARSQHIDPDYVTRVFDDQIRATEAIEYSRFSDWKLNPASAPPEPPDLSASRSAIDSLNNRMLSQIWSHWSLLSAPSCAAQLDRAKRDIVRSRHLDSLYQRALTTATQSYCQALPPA
The assay is described as follows: Inhibition of Mycobacterium tuberculosis chorismate mutase expressed in Escherichia coli BL21 assessed as conversion of chorismate to prephenate at 50 uM after 5 mins by Spectrophotometry. In a few lines:
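MtCM purified by Ni-NTA from BL21(DE3) carrying pET22b/MtCM; 180 pmol started on 4 mM chorismate (Tris-HCl pH 7.5, EDTA, BSA, β-mercaptoethanol) with effector at 50 μM, 37 °C, 5 min, quenched with 1 N HCl. Absorbance at 274 nm, corrected for compound and no-enzyme blanks; % inhibition = 100 − residual activity.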

In assay [2] the target is T1, Secreted chorismate mutase (Mycobacterium tuberculosis). The assay is described as follows: (§1) Inhibition of Mycobacterium tuberculosis chorismate mutase expressed in Escherichia coli BL21 assessed as conversion of chorismate to prephenate after 5 mins by Spectrophotometry.
Assay [3] concerns the target T2, Secreted chorismate mutase (Mycobacterium tuberculosis, UniProt P9WIB9).
T2 sequence (P9WIB9 whole entry): T1 sequence (whole entry)
Described as §1.

One may read the inhibition as the percentage by which the read-out fell short of the control. `Oc1ccc(-c2nc3ccccc3nc2Cl)c2ccccc12`: in assay [1], the inhibition was determined as 35%. The same measure, in the same setting: as for `Oc1ccc2ccccc2c1-c1nc2ccccc2nc1-c1c[nH]c2ccc(Br)cc12`, the figure is 35%; as for `COc1ccc2c(-c3nc4ccccc4nc3-c3c[nH]c4ccccc34)c[nH]c2c1`, 45%; as for `Brc1ccc2[nH]cc(-c3nc4ccccc4nc3-c3c[nH]c4ccccc34)c2c1`, 31%.

For `Fc1cc2[nH]cc(-c3nc4ccccc4nc3-c3c[nH]c4ccc(Br)cc34)c2cc1F`, the inhibition in assay [1] is 27%. Still for that read-out and setting: the value for `COc1ccc2c(-c3nc4ccccc4nc3Cl)c[nH]c2c1` was 42%. On the same count and under the same terms, as for `COc1ccc2[nH]cc(-c3nc4ccccc4nc3Cl)c2c1`, the figure is 36%; as for `Oc1ccc(-c2nc3ccccc3nc2-c2c[nH]c3ccc(Br)cc23)c(O)c1`, 21%. Take `Oc1ccc(-c2nc3ccccc3nc2Cl)c(O)c1`: the inhibition in assay [1] was 31%. A word on the IC50: it is the concentration at which inhibition is half-maximal. In the case of `Fc1cc2[nH]cc(-c3nc4ccccc4nc3Cl)c2cc1F`, the results for the inhibition in assay [1] and in assay [2] were 64% and “Dose-dependent effect”, respectively. In assay [3], the IC50 worked out at 19.7 µM.
